Measured values: ChEMBL document CHEMBL4411328, “Synthesis and Structural/Functional Characterization of Selective M14 Metallocarboxypeptidase Inhibitors Based on Phosphinic Pseudopeptide Scaffold: Implications on the Design of Specific Optical Probes” (J Med Chem, 2019)
Activity calls are given as the source filed them. No cut-off for these calls is given here.

Columns and labels:
Carboxypeptidase A1 = target: T1, Carboxypeptidase A1 (Homo sapiens, UniProt P15085); test: Inhibition of human CPA1 using AAFP as substrate preincubated for 45 mins to 2 hrs measured at 30 sec intervals for 15 mins by UV/vis-spectrophotometry
T1 sequence (P15085 whole entry): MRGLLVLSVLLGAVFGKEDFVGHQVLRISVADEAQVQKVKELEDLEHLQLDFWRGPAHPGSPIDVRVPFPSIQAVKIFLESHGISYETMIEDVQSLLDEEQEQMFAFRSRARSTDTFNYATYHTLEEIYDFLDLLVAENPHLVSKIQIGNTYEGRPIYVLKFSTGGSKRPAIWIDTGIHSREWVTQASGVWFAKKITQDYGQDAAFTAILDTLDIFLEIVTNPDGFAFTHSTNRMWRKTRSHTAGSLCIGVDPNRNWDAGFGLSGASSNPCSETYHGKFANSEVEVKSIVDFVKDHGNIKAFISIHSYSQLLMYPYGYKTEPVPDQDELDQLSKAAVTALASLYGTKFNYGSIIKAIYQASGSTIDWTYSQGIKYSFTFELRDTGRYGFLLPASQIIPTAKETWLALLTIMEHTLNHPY
In short: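 hCPA1 was used at 1.0x10-8 M with AAFP substrate at 1.0x10-4 M, read at 355 nm. Enzyme and inhibitor were preincubated 45 min at 37 °C before substrate was added. Initial velocities were read every 30 sec for 15 min, in triplicate. Apparent Ki came from a fit to the tight-binding equation.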

[1] = target: T2, Carboxypeptidase B (Homo sapiens) (UniProt P15086); test: Inhibition of human CPB1 at 1 nM to 1 mM using AAFA as substrate preincubated for 45 mins to 2 hrs measured at 30 sec intervals for 15 mins by UV/vis-spectrophotometry
T2 sequence (whole entry): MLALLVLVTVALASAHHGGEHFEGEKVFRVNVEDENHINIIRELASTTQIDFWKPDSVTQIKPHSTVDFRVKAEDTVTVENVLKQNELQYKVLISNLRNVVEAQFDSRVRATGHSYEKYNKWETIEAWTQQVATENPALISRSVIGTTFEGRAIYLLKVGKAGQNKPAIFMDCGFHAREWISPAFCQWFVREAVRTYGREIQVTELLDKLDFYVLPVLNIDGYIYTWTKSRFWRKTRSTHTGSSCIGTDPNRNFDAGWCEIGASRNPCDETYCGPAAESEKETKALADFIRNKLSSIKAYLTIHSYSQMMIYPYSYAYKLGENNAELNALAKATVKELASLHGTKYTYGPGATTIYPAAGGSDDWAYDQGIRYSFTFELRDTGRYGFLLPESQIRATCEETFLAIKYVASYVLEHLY
In short: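 hCPB1 was used at 6.0x10-9 M with 1.0x10-4 M AAFA, read at 355 nm. After 45 min preincubation with inhibitor at 37 °C, residual activity at varied inhibitor concentrations was followed for 15 min at 30 sec intervals, in triplicate. Kiapp was fitted with the tight-binding equation.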

[2] = target: T3, Carboxypeptidase D (Homo sapiens) (UniProt O75976); test: Inhibition of human CPD at 1 nM to 1 mM using AAFA as substrate preincubated for 45 mins to 2 hrs measured at 30 sec intervals for 15 mins by UV/vis-spectrophotometry
T3 sequence (whole entry): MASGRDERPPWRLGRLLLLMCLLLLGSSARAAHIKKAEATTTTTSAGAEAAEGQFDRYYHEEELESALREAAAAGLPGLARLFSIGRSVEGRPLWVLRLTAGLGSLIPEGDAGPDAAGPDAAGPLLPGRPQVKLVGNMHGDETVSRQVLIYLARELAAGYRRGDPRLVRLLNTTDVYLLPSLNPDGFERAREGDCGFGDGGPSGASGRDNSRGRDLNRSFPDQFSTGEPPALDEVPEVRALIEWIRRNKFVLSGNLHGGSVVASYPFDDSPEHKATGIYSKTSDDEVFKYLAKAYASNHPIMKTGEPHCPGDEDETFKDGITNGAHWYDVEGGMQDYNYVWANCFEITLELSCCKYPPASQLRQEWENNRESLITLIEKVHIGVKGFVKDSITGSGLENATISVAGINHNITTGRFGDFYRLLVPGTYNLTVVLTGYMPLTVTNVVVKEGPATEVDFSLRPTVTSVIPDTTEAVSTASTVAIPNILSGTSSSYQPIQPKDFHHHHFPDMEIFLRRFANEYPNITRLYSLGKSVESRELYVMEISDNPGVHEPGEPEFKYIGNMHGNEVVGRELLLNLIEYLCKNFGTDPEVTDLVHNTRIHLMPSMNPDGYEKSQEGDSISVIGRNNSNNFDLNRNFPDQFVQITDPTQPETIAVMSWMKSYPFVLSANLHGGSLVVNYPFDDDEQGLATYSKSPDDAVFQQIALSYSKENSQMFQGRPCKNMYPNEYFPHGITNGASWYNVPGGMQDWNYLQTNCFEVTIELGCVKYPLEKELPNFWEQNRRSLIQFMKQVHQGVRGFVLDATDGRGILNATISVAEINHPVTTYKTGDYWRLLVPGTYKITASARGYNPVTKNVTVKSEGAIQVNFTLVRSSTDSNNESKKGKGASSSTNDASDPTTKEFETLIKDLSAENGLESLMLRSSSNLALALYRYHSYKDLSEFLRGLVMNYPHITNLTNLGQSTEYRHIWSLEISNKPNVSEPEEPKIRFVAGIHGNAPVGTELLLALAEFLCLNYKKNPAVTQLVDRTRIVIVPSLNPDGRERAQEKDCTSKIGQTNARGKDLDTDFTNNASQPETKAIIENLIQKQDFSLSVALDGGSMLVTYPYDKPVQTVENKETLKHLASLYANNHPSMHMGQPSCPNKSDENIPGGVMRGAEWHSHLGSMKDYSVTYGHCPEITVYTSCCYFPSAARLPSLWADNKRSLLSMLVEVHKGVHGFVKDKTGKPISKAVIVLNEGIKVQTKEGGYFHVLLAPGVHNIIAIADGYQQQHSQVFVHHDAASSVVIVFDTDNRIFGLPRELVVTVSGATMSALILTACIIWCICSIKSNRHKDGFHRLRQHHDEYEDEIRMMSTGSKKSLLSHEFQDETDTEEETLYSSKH
In short: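 hCPD was used at 2.0x10-8 M with AAFA substrate at 1.0x10-4 M, monitored at 355 nm. Buffer was 20 mM Tris-HCl pH 7.5, 100 mM NaCl, 1% DMSO, 0.05% Brij-35. Preincubation was 45 min at 37 °C. Residual activity at a range of inhibitor concentrations was measured from initial rates (30 sec reads, 15 min), in triplicate. Kiapp came from the tight-binding fit.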

Row | Structure (SMILES) | Ki (Carboxypeptidase A1) | inhibition [1] | inhibition [2]
1 | C[C@H](NC(=O)[C@H](Cc1ccc(O)cc1)NC(=O)COCCOCCN)P(=O)(O)C[C@@H](CCc1ccccc1)C(=O)O | 300 pM | inactive | inactive
2 | CC(=O)N[C@@H](CC(C)C)C(=O)N[C@@H](Cc1ccccc1)P(=O)(O)C[C@@H](CCc1ccccc1)C(=O)O | 80 pM | inactive | inactive
3 | CC(=O)N[C@@H](CCCCN)C(=O)N[C@@H](C)P(=O)(O)C[C@@H](CCc1ccccc1)C(=O)O | 1200 pM | inactive | inactive
4 | CC(=O)N[C@@H](CCC(=O)O)C(=O)N[C@@H](C)P(=O)(O)C[C@@H](CCc1ccccc1)C(=O)O | 3100 pM | inactive | inactive
5 | CC(=O)NCCOCCOCC(=O)N[C@@H](Cc1ccc(O)cc1)C(=O)N[C@@H](C)P(=O)(O)C[C@@H](CCc1ccccc1)C(=O)O | 129 pM | inactive | inactive
6 | C[C@H](NC(=O)[C@H](Cc1ccc(O)cc1)NC(=O)COCCOCCNC(=O)CCOCCOCCOCCNC(=O)CCc1ccc(C(=C\C=C2\N(CCCCS(=O)(=O)O)c3ccc4c(S(=O)(=O)[O-])cc(S(=O)(=O)O)cc4c3C2(C)C)/C=C/C2=[N+](CCCCS(=O)(=O)O)c3ccc4c(S(=O)(=O)O)cc(S(=O)(=O)O)cc4c3C2(C)C)cc1)P(=O)(O)C[C@@H](CCc1ccccc1)C(=O)O | 89 pM | inactive | inactive
7 | CC(=O)N[C@@H](Cc1ccc(O)cc1)C(=O)N[C@@H](C)P(=O)(O)C[C@@H](CCc1ccccc1)C(=O)O | 107 pM | inactive | inactive

Other lines, results leading:

Row | Ki (Carboxypeptidase A1) | inhibition [1] | inhibition [2] | Structure (SMILES)
8 | 87 pM | inactive | inactive | CC(=O)N[C@@H](CC(C)C)C(=O)N[C@@H](C)P(=O)(O)C[C@@H](CCc1ccccc1)C(=O)O
9 | 1700 pM | inactive | inactive | CC(=O)N1CCC[C@H]1C(=O)N[C@@H](C)P(=O)(O)C[C@@H](CCc1ccccc1)C(=O)O
10 | 5900 pM | inactive | inactive | CC(=O)N[C@@H](CO)C(=O)N[C@@H](C)P(=O)(O)C[C@@H](CCc1ccccc1)C(=O)O
